The nature of experiment [1]: reducers of endogenous Her2 protein level, primary screen, SKBR3 breast tumor cells, AlphaScreen, ATP viability (AID 461;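 active = Her2 level under about 52% in both replicate screens, with viability over 70% of control, limit read from the data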;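 for Her2 level: lower value means less Her2 protein in the cells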;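 for viability: percent of carrier control wells set as 100% viability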). As to conditions: 18-24 h, measured here: SKBR3 viability, ATP luminescence, at 10 µM. (In general: In Alpha technology, singlet oxygen from a donor bead excites a nearby acceptor bead.)
The target of experiment [2] is Receptor tyrosine-protein kinase erbB-2 (Homo sapiens) (UniProt P04626). Described as above. As to conditions: 18-24 h, at 10 µM, stronger effect = lower value.
Receptor tyrosine-protein kinase erbB-2 (Homo sapiens), sequence (P04626 whole entry, looked up): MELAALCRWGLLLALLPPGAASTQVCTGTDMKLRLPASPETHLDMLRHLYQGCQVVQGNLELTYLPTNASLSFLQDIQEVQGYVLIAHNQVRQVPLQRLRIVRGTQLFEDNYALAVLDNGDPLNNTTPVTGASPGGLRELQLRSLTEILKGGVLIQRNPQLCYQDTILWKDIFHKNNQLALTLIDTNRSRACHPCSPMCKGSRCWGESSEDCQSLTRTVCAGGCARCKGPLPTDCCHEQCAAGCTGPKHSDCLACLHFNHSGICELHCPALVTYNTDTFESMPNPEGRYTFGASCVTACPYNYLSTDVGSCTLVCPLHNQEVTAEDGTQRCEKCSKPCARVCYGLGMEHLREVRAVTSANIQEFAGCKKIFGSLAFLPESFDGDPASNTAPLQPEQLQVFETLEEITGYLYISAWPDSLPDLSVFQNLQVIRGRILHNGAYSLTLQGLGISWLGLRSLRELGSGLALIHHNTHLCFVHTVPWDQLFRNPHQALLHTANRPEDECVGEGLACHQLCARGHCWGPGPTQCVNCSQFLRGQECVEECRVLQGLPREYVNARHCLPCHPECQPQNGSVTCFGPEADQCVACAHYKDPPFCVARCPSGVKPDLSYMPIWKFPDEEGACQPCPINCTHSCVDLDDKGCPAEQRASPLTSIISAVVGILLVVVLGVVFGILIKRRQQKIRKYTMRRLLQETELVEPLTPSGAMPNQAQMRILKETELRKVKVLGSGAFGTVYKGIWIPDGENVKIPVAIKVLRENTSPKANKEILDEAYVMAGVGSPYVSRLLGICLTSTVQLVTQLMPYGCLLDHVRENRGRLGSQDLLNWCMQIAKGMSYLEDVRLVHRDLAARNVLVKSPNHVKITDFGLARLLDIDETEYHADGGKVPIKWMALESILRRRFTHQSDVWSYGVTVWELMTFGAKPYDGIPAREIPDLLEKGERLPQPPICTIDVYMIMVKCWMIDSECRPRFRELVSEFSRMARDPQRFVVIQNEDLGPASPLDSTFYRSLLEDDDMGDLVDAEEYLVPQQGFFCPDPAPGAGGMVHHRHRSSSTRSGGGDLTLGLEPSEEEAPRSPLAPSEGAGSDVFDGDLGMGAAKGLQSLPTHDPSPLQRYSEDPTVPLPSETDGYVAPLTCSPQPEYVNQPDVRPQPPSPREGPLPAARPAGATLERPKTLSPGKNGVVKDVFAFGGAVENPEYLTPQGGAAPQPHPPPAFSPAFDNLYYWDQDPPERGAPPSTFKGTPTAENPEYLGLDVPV
A short description of experiment [3]: SK-BR-3 cell growth inhibitors, pilot screen, 24 h, human (AID 572).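 Note: compound exposure lasted between 18 and 24 h rather than exactly 24 h; 100% = carrier-treated control wells.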 As to conditions: SK-BR-3 viability, CellTiter-Glo luminescence, at 10 µM, stronger effect = lower value.
Experiment [4] is described as follows: HUVEC growth inhibition – cell-based, human, primary screen (AID 575;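 active = viability at or below 30% in both replicate assays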;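 note: 100% = median of untreated cell wells with 0.1% DMSO on each plate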). As to conditions: HUVEC proliferation, CellTiter-Glo luminescence, 72 h; at 10 µM; stronger effect = lower value. Put shortly: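 material = primary HUVEC, no more than 12 passages | input = 1250 cells per well | controls = vehicle and MePR control wells | measured by = CTG luminescence | times = 72 h compound incubation | format = collagen-coated 384-well format | read-out = % viability vs DMSO wells | doses = single 10 µM dose, 0.1% DMSO, from 5x medium stock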
A general note: In ATP-based viability assays light output follows the ATP content of the culture.

Experiment [5] in a line: growth inhibitors of H69AR lung tumor, primary screen, human, duplicate replicates (AID 580;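 active = viability at or under a set limit in both replicates, limit being median viability minus 3 SD, cut at about 48% in these data, passing the limit was not always enough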;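 note: 100% = mean luminescence of untreated wells and 0% = no signal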). Particulars: H69AR lung tumor cells viability, ATP luminescence, 72 h; at 10 µM; stronger effect = lower value.
A short description of experiment [6]: reversal of MRP1-mediated doxorubicin resistance, pilot screen, H69AR cells, doxorubicin co-treatment (AID 601;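 active = viability loss from added drug above about 55%, and viability with drug at most 40%, in both replicates, limit read from the data, passing the limit was not always enough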). As to conditions: CellTiter-Glo, 72 h, at 10 µM; for differential viability (reversal): stronger effect = higher value.
The nature of experiment [7]: 384-well plate pilot, post-Golgi transport modulator project, inhibition of yeast transport mutant growth (AID 636; in the data active = inhibition above about 31%). As to conditions: absorbance 615 nm, about 18 h, stronger effect = higher value.
A short description of experiment [8]: growth suppression of yeast trafficking mutant, preliminary HTS, modulators of trafficking downstream of Golgi apparatus project, 1536-format plate, OD 615 nm (AID 637; in the data active = inhibition above about 30%). Particulars: yeast transport mutant growth, absorbance 615 nm, 18 h; stronger effect = higher value.
Setting [9] is: H69AR cells + 2 uM doxorubicin, measured here: viability with 2 uM doxorubicin, stronger effect = lower value.
[10] abbreviates: H69AR cells, compound alone cytotoxicity.

Molecules are shown by their SMILES. Activity calls are given as the source filed them.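 Rule for the calls, unless noted: active = viability at or below 10% of carrier control in both of two separate runs; inconclusive = viability at or below 10% in only one of the two runs; inactive = the rest.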

For orientation: viability means a read-out of living cells in per cent, often relative to untreated cells. Broadly, the inhibition is the drop in the measured response relative to a control, in per cent. Consider `O=C(CN1C(=O)CC(c2ccco2)Sc2ccccc21)Nc1ccccc1F` (stereo not given), for which the viability in experiment [1] is 82.5%; in experiment [3] it was 82.5% (inactive); in experiment [4], 72.2% (inactive); in experiment [5], 84.3% (inactive); in experiment [6] (setting [9]), 80.6%; in experiment [6] (setting [10]) it was 84.3%. In addition, in experiment [2], the Her2 level was 82% (inactive). Also, the differential viability (reversal) in experiment [6] (H69AR cells + 2 uM doxorubicin) was 3.75% (inactive). Moreover, the figures for the inhibition in experiment [7] and in experiment [8] were 0% (inactive) and -0.83% (inactive), respectively.

Regarding `CCCn1nnnc1SCC(=O)c1ccc2c(c1)OCCO2`, the viability in experiment [1] is 90%; in experiment [3] it was 90% (inactive); in experiment [4], 110% (inactive); in experiment [5] it was 106% (inactive); in experiment [6] (setting [9]), 92.8%; in experiment [6] (setting [10]), 106%. For the same compound, the Her2 level in experiment [2] is 108% (inactive). Also, the differential viability (reversal) in experiment [6] (H69AR cells + 2 uM doxorubicin) is 13.4% (inactive). Also, the inhibition in experiment [7] is 2.67% (inactive); in experiment [8], 10.7% (inactive).

Regarding `Cc1cc(C(=O)NCCN2CCN(c3cccc(Cl)c3)CC2)n(-c2ccccc2)n1`, the viability in experiment [1] is 98%; in experiment [3], 98% (inactive); in experiment [4] it was 42.3% (inactive); in experiment [5], 23.7% (active); in experiment [6] (setting [9]) it was 48.2%; in experiment [6] (setting [10]), 23.7%. In addition, in experiment [2], the Her2 level was 91.5% (inactive). In experiment [6] (H69AR cells + 2 uM doxorubicin), the differential viability (reversal) is -24.5% (inactive). Further, the inhibition in experiment [7] was -4.8% (inactive); in experiment [8], -1.48% (inactive).

Regarding `CCN(CC)CCCN(Cc1cc2cc(OC)ccc2[nH]c1=O)C(=O)Nc1ccccc1`, the viability in experiment [1] was 90%; in experiment [3], 90% (inactive); in experiment [4], 65.8% (inactive); in experiment [5] it was 77.7% (inactive); in experiment [6] (setting [9]) it was 74.3%; in experiment [6] (setting [10]) it was 77.7%. Further, the Her2 level in experiment [2] was 73% (inactive). In addition, the differential viability (reversal) in experiment [6] (H69AR cells + 2 uM doxorubicin) is 3.46% (inactive). In addition, the inhibition in experiment [7] was -5.73% (inactive); in experiment [8], -1.97% (inactive).

Consider `Cc1ccc(S(=O)(=O)N2CCN(S(C)(=O)=O)C2c2ccccc2)cc1` (stereo not given), for which the viability in experiment [1] is 82%; in experiment [3] it was 82% (inactive); in experiment [4], 103% (inactive); in experiment [5], 94.4% (inactive); in experiment [6] (setting [9]) it was 106%; in experiment [6] (setting [10]), 94.4%. The Her2 level in experiment [2] was 96% (inactive). The differential viability (reversal) in experiment [6] (H69AR cells + 2 uM doxorubicin) is -12% (inactive). Moreover, the inhibition in experiment [7] is 0.13% (inactive); in experiment [8], 0% (inactive).

Regarding `CCN1CCN(c2nc3c(C)cccn3c(=O)c2/C=C(\C#N)S(=O)(=O)c2ccccc2)CC1`, the viability was 93% in experiment [1]; 93% (inactive) in experiment [3]; 89.6% (inactive) in experiment [4]; 75.1% (inactive) in experiment [5]; 82.8% in experiment [6] (setting [9]); 75.1% in experiment [6] (setting [10]). In addition, the Her2 level in experiment [2] is 76.5% (inactive). In addition, the differential viability (reversal) in experiment [6] (H69AR cells + 2 uM doxorubicin) was -7.74% (inactive). Moreover, the inhibition in experiment [7] is -2.76% (inactive); in experiment [8] it was -0.18% (inactive).

For the compound `C=CCn1c(SCC(=O)NC2CCCCC2)nnc1-c1sc(N)nc1C`, the viability in experiment [1] was 99.5%; in experiment [3], 99.5% (inactive); in experiment [4], 110% (inactive); in experiment [5], 95.8% (inactive); in experiment [6] (setting [9]) it was 94.9%; in experiment [6] (setting [10]) it was 95.8%. The Her2 level in experiment [2] is 102% (inactive). In addition, the differential viability (reversal) in experiment [6] (H69AR cells + 2 uM doxorubicin) was 0.86% (inactive). In addition, the inhibition is -2.8% (inactive) in experiment [7] and -1.45% (inactive) in experiment [8].

Turning to `CC(=O)N(C(C)=O)c1cccc2c(N(C(C)=O)C(C)=O)cccc12`, the viability in experiment [1] was 106%; in experiment [3], 106% (inactive); in experiment [4], 97.4% (inactive); in experiment [5], 91.7% (inactive); in experiment [6] (setting [9]) it was 94.5%; in experiment [6] (setting [10]) it was 91.7%. In experiment [2], the Her2 level is 94% (inactive). In addition, the differential viability (reversal) in experiment [6] (H69AR cells + 2 uM doxorubicin) was -2.88% (inactive). Moreover, the results for the inhibition in experiment [7] and in experiment [8] were -4.29% (inactive) and -6% (inactive), respectively.

In the case of `COc1ccc(C2=NO[C@@H]3C(=O)N(c4cccc(C)c4C)C(=O)[C@H]23)cc1OC`, the viability in experiment [1] was 104%; in experiment [3], 104% (inactive); in experiment [4] it was 97.7% (inactive); in experiment [5], 91.5% (inactive); in experiment [6] (setting [9]), 99.5%; in experiment [6] (setting [10]) it was 91.5%. In addition, in experiment [2], the Her2 level was 106% (inactive). The differential viability (reversal) in experiment [6] (H69AR cells + 2 uM doxorubicin) is -7.95% (inactive). Further, the results for the inhibition in experiment [7] and in experiment [8] were 4.29% (inactive) and -3.49% (inactive), respectively.

On to `CC1=CCC2C(=O)N(c3nc(C)cc(C)n3)C(=O)C2C1` (stereo not given), for which the viability is 110% in experiment [1]; 110% (inactive) in experiment [3]; 101% (inactive) in experiment [4]; 91.1% (inactive) in experiment [5]; 95% in experiment [6] (setting [9]); 91.1% in experiment [6] (setting [10]). Besides, in experiment [2], the Her2 level was 80% (inactive). Further, the differential viability (reversal) in experiment [6] (H69AR cells + 2 uM doxorubicin) is -3.95% (inactive). In addition, the inhibition is -6.71% (inactive) in experiment [7] and 0.48% (inactive) in experiment [8].

As for `O=C(c1cc(S(=O)(=O)N2CCOCC2)ccc1F)N1CCCc2ccccc21`, the viability in experiment [1] is 99%; in experiment [3], 99% (inactive); in experiment [4], 102% (inactive); in experiment [5], 90.9% (inactive); in experiment [6] (setting [9]), 94.3%; in experiment [6] (setting [10]), 90.9%. In addition, the Her2 level in experiment [2] was 87% (inactive). For the same compound, in experiment [6] (H69AR cells + 2 uM doxorubicin), the differential viability (reversal) was -3.44% (inactive). The inhibition in experiment [7] was 0.64% (inactive); in experiment [8] it was -2.83% (inactive).

Consider `COc1ccc(S(=O)(=O)N2CCCC(C(=O)N3CCCCCC3)C2)cc1` (stereo not given), for which the viability is 102% in experiment [1]; 102% (inactive) in experiment [3]; 100% (inactive) in experiment [4]; 88.2% (inactive) in experiment [5]; 91.9% in experiment [6] (setting [9]); 88.2% in experiment [6] (setting [10]). Further, the Her2 level in experiment [2] is 80% (inactive). In addition, in experiment [6] (H69AR cells + 2 uM doxorubicin), the differential viability (reversal) is -3.65% (inactive). Besides, the inhibition is -5% (inactive) in experiment [7] and 2% (inactive) in experiment [8].

For `O=c1c2c(nc3nc(CCc4ccccc4)[nH]n13)CCC2`, the viability was 112% in experiment [1]; 112% (inactive) in experiment [3]; 86.6% (inactive) in experiment [4]; 91% (inactive) in experiment [5]; 77% in experiment [6] (setting [9]); 91% in experiment [6] (setting [10]). Besides, the Her2 level in experiment [2] is 92% (inactive). Besides, in experiment [6] (H69AR cells + 2 uM doxorubicin), the differential viability (reversal) was 14% (inactive). In addition, the values for the inhibition in experiment [7] and in experiment [8] were -6% (inactive) and 0.16% (inactive), respectively.

Consider `COC(=O)c1cc(NC(=O)C2CC=CCC2C(=O)O)cc(C(=O)OC)c1` (stereo not given), for which the viability was 97.5% in experiment [1]; 97.5% (inactive) in experiment [3]; 104% (inactive) in experiment [4]; 109% (inactive) in experiment [5]; 92.7% in experiment [6] (setting [9]); 109% in experiment [6] (setting [10]). Moreover, the Her2 level in experiment [2] is 86.5% (inactive). For the same compound, the differential viability (reversal) in experiment [6] (H69AR cells + 2 uM doxorubicin) is 15.8% (inactive). For the same compound, the inhibition in experiment [7] is -4.8% (inactive); in experiment [8], -1.94% (inactive).

The values are drawn from PubChem BioAssay.
